Calls of active or inactive are those of the source. The rule behind the calls is not given here.
How the values were obtained:
DCN1-like protein 1 [1] = molecular target: T1, DCN1-like protein 1 (Homo sapiens, UniProt Q96GG9); assay: Binding affinity to N-terminal His6-tagged recombinant human DCN1 expressed in Escherichia coli BL21-AI assessed as reduction in DCN1-FAM-labelled N-terminal acetylated UBE2M (1 to 12 residues) protein-protein interaction after 30 mins by fluorescence polarization competitive binding assay
DCN1-like protein 1 [2] = molecular target: T1, DCN1-like protein 1; assay: Binding affinity to N-terminal GST tagged recombinant human DCN1 (58 to 259 residues) expressed in Escherichia coli BL21(DE3) assessed as reduction in DCN1-FAM-labelled N-terminal acetylated UBE2M (1 to 21 residues) protein-protein interaction after 30 mins by HTRF assay
KYSE-70 cell line = assay: Antiproliferative activity against human KYSE-70 after 72 hrs by MTT assay; assay type: functional, cell-based; settings: KYSE-70, 72 h
In short: (§1)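 MTT viability assay: cells seeded at 2~5×10^3 per well, exposed to serial dilutions of compound for 72h, then MTT (5 mg/mL in PBS) added for 4h at 37°C. Formazan dissolved in DMSO and read at 490nm. IC50 reported as mean ± SD of three independent experiments.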

PC-9 = assay: Antiproliferative activity against human PC9 by MTT assay; assay type: functional, cell-based; in short: as §1
SMMC-7721 = assay: Antiproliferative activity against human SMMC7721 after 72 hrs by MTT assay; assay type: functional, cell-based; settings: SMMC-7721, 72 h; in short: as §1
PC-3 = assay: Antiproliferative activity against human PC3 after 72 hrs by MTT assay; assay type: functional, cell-based; settings: PC-3, 72 h; in short: as §1
MCF7 = assay: Antiproliferative activity against human MCF7 after 72 hrs by MTT assay; assay type: functional, cell-based; settings: MCF7, 72 h; in short: as §1
[3] = molecular target: T2, DCN1-like protein 1/NEDD8-conjugating enzyme Ubc12 (Homo sapiens) (UniProt Q96GG9+P61081); assay: Inhibition of DCN1-UBE2M protein-protein interaction in human NCI-H1975 cells assessed as stabilization of DCN1 at 10 uM incubated for 5 hrs at 53 degC by cellular thermal shift assay; assay type: cell-based
In short: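 H1975 cells exposed to 10µM compound or 1‰ DMSO for 3-5h (5h in legend), collected, aliquoted and heated 10 min across 43–61°C. Cells lysed by three liquid-nitrogen freeze-thaw cycles and centrifuged at 12,000×g for 20 min. Soluble DCN1 in supernatant quantified by Western blot band intensity; at least three experiments.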

[4] = molecular target: T3, NEDD8-activating enzyme E1 catalytic subunit (Homo sapiens) (UniProt Q8TBC4); assay: Inhibition of NEDD8-activating enzyme E1C (unknown origin) assessed as effect on NEDD8/UBE2M complex formation at 10 to 20 uM pre-incubated for 10 mins followed by Mg-ATP addition after 60 mins by SDS-PAGE analysis
T3 sequence (whole entry): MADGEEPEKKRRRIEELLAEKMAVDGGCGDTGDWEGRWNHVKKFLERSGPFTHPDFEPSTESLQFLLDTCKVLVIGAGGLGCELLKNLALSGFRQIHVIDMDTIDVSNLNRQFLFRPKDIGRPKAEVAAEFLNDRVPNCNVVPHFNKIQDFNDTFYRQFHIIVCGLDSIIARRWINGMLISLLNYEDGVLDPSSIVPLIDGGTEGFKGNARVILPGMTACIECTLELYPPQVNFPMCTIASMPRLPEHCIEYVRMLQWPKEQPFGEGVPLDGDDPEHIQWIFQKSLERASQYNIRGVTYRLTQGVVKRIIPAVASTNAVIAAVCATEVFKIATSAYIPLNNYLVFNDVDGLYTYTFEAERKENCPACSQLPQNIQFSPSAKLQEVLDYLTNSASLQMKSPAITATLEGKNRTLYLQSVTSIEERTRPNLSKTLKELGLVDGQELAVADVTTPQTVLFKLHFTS
In short: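 Cell-free NEDD8~UBE2M formation: NEDD8 E1 mixed with NEDD8, UBE2M and compound (10 and 20µM reference inhibitor, or 1, 10 and 100µM test compound) in reaction buffer, 10 min at room temperature. Started with Mg-ATP, incubated 60 min at 37°C, then 1mM DTT and non-reducing loading buffer added. Resolved on 12% SDS-PAGE.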

[5] = molecular target: T2, DCN1-like protein 1/NEDD8-conjugating enzyme Ubc12 (Homo sapiens); assay: Inhibition of DCN1-UBE2M protein-protein interaction in human NCI-H1975 cells assessed as increase in NRF2 accumulation at 3 uM incubated for 24 hrs by Western blot analysis; assay type: cell-based
In short: (§2)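 H1975 and PC9 cells seeded at 1×10⁶ cells, incubated overnight, then treated 24h with compound (0, 0.3, 1, 10 and 20 μM in methods; 3 μM also listed in text). Lysates cleared at 12,000×g, 20 min, 4°C, protein by BCA, SDS–PAGE, nitrocellulose, primary antibodies overnight at 4°C, HRP secondary, ECL. Densitometry normalised to GAPDH; three experiments.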

[6] = molecular target: T2, DCN1-like protein 1/NEDD8-conjugating enzyme Ubc12 (Homo sapiens); assay: Inhibition of DCN1-UBE2M protein-protein interaction in human NCI-H1975 cells assessed as increase in NQO1 accumulation at 3 uM incubated for 24 hrs by Western blot analysis; assay type: cell-based; in short: as §2
[7] = molecular target: T2, DCN1-like protein 1/NEDD8-conjugating enzyme Ubc12 (Homo sapiens); assay: Inhibition of DCN1-UBE2M protein-protein interaction in human NCI-H1975 cells assessed as increase in HO-1 accumulation at 3 uM incubated for 24 hrs by Western blot analysis; assay type: cell-based; in short: as §2
[8] = molecular target: T2, DCN1-like protein 1/NEDD8-conjugating enzyme Ubc12 (Homo sapiens); assay: Inhibition of DCN1-UBE2M protein-protein interaction in human PC9 cells assessed as increase in NRF2 accumulation at 3 uM incubated for 24 hrs by Western blot analysis; assay type: cell-based; in short: as §2
[9] = molecular target: T2, DCN1-like protein 1/NEDD8-conjugating enzyme Ubc12 (Homo sapiens); assay: Inhibition of DCN1-UBE2M protein-protein interaction in human PC9 cells assessed as increase in NQO1 accumulation at 3 uM incubated for 24 hrs by Western blot analysis; assay type: cell-based; in short: as §2
[10] = molecular target: T2, DCN1-like protein 1/NEDD8-conjugating enzyme Ubc12 (Homo sapiens); assay: Inhibition of DCN1-UBE2M protein-protein interaction in human PC9 cells assessed as increase in HO-1 accumulation at 3 uM incubated for 24 hrs by Western blot analysis; assay type: cell-based; in short: as §2

T1 sequence (Q96GG9 whole entry, the tested form may be a part): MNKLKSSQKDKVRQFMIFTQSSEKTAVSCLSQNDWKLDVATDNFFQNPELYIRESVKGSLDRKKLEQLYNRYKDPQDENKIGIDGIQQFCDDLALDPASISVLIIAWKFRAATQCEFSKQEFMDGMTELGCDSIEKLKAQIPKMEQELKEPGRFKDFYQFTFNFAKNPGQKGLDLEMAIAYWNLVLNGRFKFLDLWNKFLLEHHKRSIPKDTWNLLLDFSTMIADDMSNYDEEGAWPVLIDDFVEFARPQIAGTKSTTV
T2 sequence (P61081 whole entry, looked up): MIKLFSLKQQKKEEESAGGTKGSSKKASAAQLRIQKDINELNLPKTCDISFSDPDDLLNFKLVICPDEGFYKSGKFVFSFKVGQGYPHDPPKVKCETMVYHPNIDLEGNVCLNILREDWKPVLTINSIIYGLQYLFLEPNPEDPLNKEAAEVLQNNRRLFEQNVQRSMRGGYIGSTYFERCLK
T2 sequence (Q96GG9 whole entry, looked up): as the sequence (Q96GG9 whole entry, the tested form may be a part) above

Compound	IC50 (DCN1-like protein 1 [1]) [µM]	IC50 (DCN1-like protein 1 [2]) [µM]	IC50 (KYSE-70 cell line) [µM]	IC50 (PC-9) [µM]	IC50 (SMMC-7721) [µM]	IC50 (PC-3) [µM]	IC50 (MCF7) [µM]	inhibition [3]	inhibition [4]	inhibition [5]	inhibition [6]	inhibition [7]	inhibition [8]	inhibition [9]	inhibition [10]
C#CCSc1nc(Sc2nnnn2CCN(C)C)c(C#N)c(-c2ccc(Cl)cc2)n1	0.0635	0.123	6.56	5.3	7.34	7.17	6.18								
C#CCSc1nc(Sc2nc(C)cs2)c(C#N)c(-c2cc(OC)c(OC)c(OC)c2)n1	> 10	> 10	> 20	> 20	> 20	> 20	> 20	inactive							
C#CCSc1nc(Sc2nccs2)c(C#N)c(-c2ccc[nH]2)n1	> 20	> 10	> 20	> 20	> 20	> 20	> 20								
C#CCSc1nc(Sc2nccs2)c(C#N)c(-c2ccc(Br)cc2)n1	0.552	0.189	10.9	12.1	3.99	8.53	11.6								
C#CCSc1nc(Sc2nccs2)c(C#N)c(-c2ccc(Cl)cc2)n1	0.0366	0.096	5.35	4.13	6.04	3.62	3.23								
C#CCSc1nc(Sc2nc[nH]n2)c(C#N)c(-c2cc(OC)c(OC)c(OC)c2)n1	1.22	> 5	> 20	> 20	> 20	> 20	> 20								
C#CCSc1nc(Sc2ccccn2)c(C#N)c(-c2cc(OC)c(OC)c(OC)c2)n1	> 10	> 2.5	> 10	> 20	> 20	> 10	> 10								
NS(=O)(=O)OC[C@@H]1C[C@@H](n2ccc3c(N[C@H]4CCc5ccccc54)ncnc32)C[C@@H]1O									Active	Active	Active	Active	Active	Active	Active
C#CCSc1nc(Sc2nc(C)c(C)s2)c(C#N)c(-c2cc(OC)c(OC)c(OC)c2)n1	> 10	> 10	> 20	> 20	> 20	> 20	> 20								
C#CCSc1nc(Sc2nnnn2CCN(C)C)c(C#N)c(-c2cccc(Cl)c2)n1	0.106	0.38	5.32	6.48	8.64	3.54	4.12								
C=CC(=O)Nc1ccccc1CN(C(=O)Nc1cccc(C(F)(F)F)c1)C1CCN(C(C)CCC)CC1 (stereo not given)			17.9	5.59	16.2	25.3	10.2								
C#CCSc1nc(Sc2nc3ccccc3s2)c(C#N)c(-c2cc(OC)c(OC)c(OC)c2)n1	> 10	> 5	> 20	> 20	> 20	> 20	> 20								
C#CCSc1nc(Sc2nnnn2C)c(C#N)c(-c2cc(OC)c(OC)c(OC)c2)n1	0.36	0.25													

Source: ChEMBL document CHEMBL4396897, “Potent 5-Cyano-6-phenyl-pyrimidin-Based Derivatives Targeting DCN1-UBE2M Interaction” (J Med Chem, 2019)
